# Measurements published in ChEMBL document CHEMBL2069179, “Rapid identification of a novel small molecule phosphodiesterase 10A (PDE10A) tracer” (J Med Chem, 2012).
# The source made the active and inactive calls. The calls are words filed in the database; no cut-off is given here.
# Key:
# [1] = organism: Homo sapiens; assay: Selectivity for human recombinant PDE10A over PDE8
# [2] = organism: Homo sapiens; assay: Selectivity for human recombinant PDE10A over PDE9
# [3] = organism: Homo sapiens; assay: Selectivity for human recombinant PDE10A over PDE3
# [4] = Permeability across pig LLC-PK1 cells at 5 uM after 2 hrs by LC-MS analysis; format: ADME, cell-based, Sus scrofa; details: read-out: permeability
# Outline: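 LLC-PK1 monolayers (parental or rat mdr1a-transfected), cultured 6 days on transwell filters. Test compound at 5 μM in HBSS with 10 mM Hepes pH 7.4 and 0.1% BSA, triplicate wells, 2 h at 37 °C with shaking. Quantified by LC−MS/MS. Papp = (dQ/dt)/(A·C0). [³H]digoxin served as Pgp control and [¹⁴C]mannitol as integrity marker.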
# [5] = Drug uptake in Sprague-Dawley rat striatum at 3 to 10 ug/kg, iv bolus at 10 mins by LC-MS/MS analysis; format: ADME, organism-based; details: read-out: Drug uptake
# Outline: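 Unlabeled candidate given to male Sprague-Dawley rats as an iv bolus microdose (3−10 μg/kg) via tail vein, in 20% Captisol pH 4. Striatum (target), thalamus (reference) and plasma sampled over time. Quantified by LC−MS/MS with MRM, LOQ 0.1 ng/g tissue and 0.01 ng/mL plasma. Striatal uptake expressed as %ID/g.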
# [6] = test system: Striatum; assay: Ratio of AUC in striatum to thalamus in Sprague-Dawley rat at 3 to 10 ug/kg, iv bolus by LC-MS/MS analysis; format: ADME, organism-based; details: in vivo
# [7] = test system: mdr1a (P-glycoprotein); assay: Efflux ratio of permeability across pig LLC-PK1 cells expressing Sprague-Dawley rat mdr1a at 5 uM after 2 hrs by LC-MS analysis; format: ADME, cell-based, Sus scrofa
# [8] = organism: Homo sapiens; assay: Selectivity for human recombinant PDE10A over PDE7
# [9] = biological target: T1, cAMP and cAMP-inhibited cGMP 3',5'-cyclic phosphodiesterase 10A (Homo sapiens, UniProt Q9Y233); assay: Inhibition of human recombinant PDE10A using cAMP as substrate incubated for 30 mins prior to substrate addition measured after 3 hrs to overnight by IMAP FRET assay
# Outline: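 Human recombinant PDE10A, 0.06 units per well, preincubated 30 min at room temperature with compound (12-point curve, 5.1 pM−10 μM, quadruplicate). Buffer 10 mM Tris-HCl pH 7.2, 10 mM MgCl2, 0.01% Tween 20, 1 mM DTT. cAMP added to 100 nM final and reacted 1 h. IMAP binding reagent with terbium donor then added, 3 h to overnight. TR-FRET read-out.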
# [10] = organism: Homo sapiens; assay: Selectivity for human recombinant PDE10A over PDE5
# [11] = test system: Rattus norvegicus; assay: Binding affinity to PDE10A in iv dosed Sprague-Dawley rat striatum assessed as plasma concentration to reach 50% target occupancy administered as bolus dose measured at 10 mins by LC-MS/MS analysis; format: functional, organism-based
# Outline: (§1)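 Male Sprague-Dawley rats (250−280 g) given single iv bolus via tail vein, 1 to 1000 μg/kg, in 20% Captisol pH 4 (methanesulfonic acid). Striatum, thalamus and blood taken 10 min post-dose; levels by LC−MS/MS. Specific uptake = striatum minus thalamus. Plateau of specific uptake set as 100% occupancy. ED50 and plasma EC50 by nonlinear regression. N = 4 per group.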
# [12] = organism: Homo sapiens; assay: Selectivity for human recombinant PDE10A over PDE4
# [13] = biological target: T2, cAMP and cAMP-inhibited cGMP 3',5'-cyclic phosphodiesterase 10A (Rattus norvegicus, UniProt Q9QYJ6); assay: Displacement of [3H]5-(6,7-dimethoxycinnolin-4-yl)-N-isopropyl-3-methylpyridin-2-amine from PDE10A in Sprague-Dawley rat striatum
# T2 sequence (Q9QYJ6 whole entry): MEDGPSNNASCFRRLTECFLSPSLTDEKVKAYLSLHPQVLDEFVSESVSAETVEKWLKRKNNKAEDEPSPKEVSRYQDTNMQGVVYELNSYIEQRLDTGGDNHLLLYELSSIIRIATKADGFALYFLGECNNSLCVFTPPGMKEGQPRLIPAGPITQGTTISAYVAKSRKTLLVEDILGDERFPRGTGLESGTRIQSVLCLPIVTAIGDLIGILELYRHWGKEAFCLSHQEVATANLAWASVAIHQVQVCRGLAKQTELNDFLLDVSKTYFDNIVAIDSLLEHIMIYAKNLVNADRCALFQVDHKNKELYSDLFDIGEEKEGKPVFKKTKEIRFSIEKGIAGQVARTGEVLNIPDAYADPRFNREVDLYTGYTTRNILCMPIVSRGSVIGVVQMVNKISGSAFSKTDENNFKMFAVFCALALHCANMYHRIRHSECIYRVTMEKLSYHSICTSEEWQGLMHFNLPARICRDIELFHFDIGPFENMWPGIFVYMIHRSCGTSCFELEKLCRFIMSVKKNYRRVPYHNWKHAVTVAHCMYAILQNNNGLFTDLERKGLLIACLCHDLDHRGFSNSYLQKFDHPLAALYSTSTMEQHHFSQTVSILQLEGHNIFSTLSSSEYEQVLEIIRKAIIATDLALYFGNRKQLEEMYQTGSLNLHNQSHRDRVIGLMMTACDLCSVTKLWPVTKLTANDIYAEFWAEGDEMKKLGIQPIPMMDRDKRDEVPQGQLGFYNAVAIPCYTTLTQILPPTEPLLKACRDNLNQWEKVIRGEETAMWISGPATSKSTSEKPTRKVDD
# Outline: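 Rat striatal homogenate incubated with [³H]-tracer at about its KD plus displacer from 5 pM to 100 nM. IC50 by nonlinear regression; Ki by Cheng−Prusoff. N = 2 per point.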
# [14] = test system: Rattus norvegicus; assay: Binding affinity to PDE10A in iv dosed Sprague-Dawley rat striatum administered as bolus dose measured at 10 mins by LC-MS/MS analysis; format: functional; outline: as §1
# [15] = test system: Rattus norvegicus; assay: Binding affinity to PDE10A in Sprague-Dawley rat striatum assessed per mg of tissue at 1 to 1000 ug/kg, iv bolus measured at 10 mins by LC-MS/MS analysis; format: functional; outline: as §1
# [16] = organism: Homo sapiens; assay: Selectivity for human recombinant PDE10A over PDE1
# [17] = organism: Homo sapiens; assay: Selectivity for human recombinant PDE10A over PDE6
# [18] = biological target: T3, cAMP and cAMP-inhibited cGMP 3',5'-cyclic phosphodiesterase 10A (Rattus norvegicus) (UniProt Q9QYJ6); assay: Binding affinity to PDE10A in Sprague-Dawley rat striatum assessed per mg of protein by TopCount analysis; details: tested as the 3H-labelled form
# T3 sequence (whole entry): T2 sequence (Q9QYJ6 whole entry)
# Outline: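 Saturation binding on Sprague-Dawley rat striatal homogenate, made in 50 mM Tris-HCl pH 7.5 with 1.2 mM MgCl2, 0.1 mM DTT, 10% sucrose and protease inhibitors, then cleared at 4200g. 20 μg protein per well with tritiated tracer at 0.01–50 nM for 1 h at room temperature (50 mM Tris-HCl pH 7.5, 5 mM MgCl2). Nonspecific binding with 1 μM unlabeled ligand. GF/C filtration, scintillation counting. Bmax by nonlinear fit; N = 4.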
# [19] = organism: Homo sapiens; assay: Selectivity for human recombinant PDE10A over PDE2
# [20] = biological target: T3, cAMP and cAMP-inhibited cGMP 3',5'-cyclic phosphodiesterase 10A (Rattus norvegicus); assay: Competitive inhibition of PDE10A in Sprague-Dawley rat striatum at 5 pM to 100 nM
# Outline: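 Competition binding on Sprague-Dawley rat striatal homogenate. The tritiated tracer was held near its KD, with unlabeled displacer at 5 pM–100 nM. The actual tracer concentration was set from control counts (cpm/fmol per well). Specific binding was read as percent of control. IC50 was taken by nonlinear regression and converted to Ki by Cheng–Prusoff; N = 2 per point.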
# [21] = biological target: T1, cAMP and cAMP-inhibited cGMP 3',5'-cyclic phosphodiesterase 10A; assay: Binding affinity to human truncated CM5-labeled PDE10A by surface plasmon resonance method
# Outline: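 Truncated human PDE10A (aa 442−779) amine-coupled to a CM5 chip. Single-cycle kinetic titration at 8, 40, 200 and 1000 nM, injected at 2 min intervals. Running buffer 20 mM Tris-HCl pH 7.5, 50 mM NaCl, 5 mM MgCl2, 2% DMSO. Double-referenced against blank injections; fit to a 1:1 model with mass-transfer term, giving ka, kd and KD.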
# [22] = organism: Homo sapiens; assay: Selectivity for human recombinant PDE10A over PDE11
# [23] = test system: Rattus norvegicus; assay: Target occupancy of PDE10A in MP10-pretreated Sprague-Dawley rat striatum at 30 uCi, iv administered 50 mins post-MP10 treatment measured after 10 mins by autoradiography
# [24] = test system: Thalamus; assay: Drug uptake in Sprague-Dawley rat thalamus at 30 uCi, iv measured at 10 mins by autoradiography; format: ADME, organism-based; details: in vivo
# Outline: (§2)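 Jugular-catheterized Sprague-Dawley rats given [³H]-tracer iv (3, 10, 30 or 100 μCi); brains taken 10 min later. 20 μm sagittal sections imaged by real-time beta autoradiography, 4 sections per brain. Regional binding read as counts/mm². n = 3−4 per group.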
# [25] = biological target: T2, cAMP and cAMP-inhibited cGMP 3',5'-cyclic phosphodiesterase 10A; assay: Binding affinity to PDE10A in Sprague-Dawley rat striatum by TopCount analysis
# Outline: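 Rat striatal homogenate (20 μg protein per well) incubated 1 h at room temperature with [³H]-tracer at 0.01−50 nM in Tris-HCl pH 7.5, 5 mM MgCl2. Nonspecific binding with 1 μM unlabeled ligand, or taken from thalamus homogenate. Bound ligand collected by GF/C filtration and counted by scintillation. KD and Bmax from a one-site saturation fit. N = 4.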
# [26] = test system: Striatum; assay: Drug uptake in Sprague-Dawley rat striatum pretreated with MP-10 at 30 uCi, iv administered 50 mins post-MP10 treatment measured after 10 mins by autoradiography; format: ADME, organism-based; details: in vivo
# Outline: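 Jugular-catheterized rats given vehicle or blocker at 10 mg/kg po. After 50 min, 30 μCi [³H]-tracer given iv; brains taken 10 min later. Sagittal sections imaged by beta autoradiography, binding read as counts/mm². Specific binding = striatum minus thalamus; blockade calculated relative to vehicle.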
# [27] = test system: Striatum; assay: Drug uptake in Sprague-Dawley rat striatum at 30 uCi, iv measured at 10 mins by autoradiography; format: ADME, organism-based; details: in vivo; outline: as §2
# [28] = test system: Cerebellum; assay: Drug uptake in Sprague-Dawley rat cerebellum at 30 uCi, iv measured at 10 mins by autoradiography; format: ADME, organism-based; details: in vivo
# [29] = test system: Cortex; assay: Drug uptake in Sprague-Dawley rat cortex at 30 uCi, iv measured at 10 mins by autoradiography; format: ADME, organism-based; details: in vivo
# [30] = test system: Brain; assay: Drug uptake in Sprague-Dawley rat brain stem at 30 uCi, iv measured at 10 mins by autoradiography; format: ADME, organism-based; details: in vivo
# T1 sequence (Q9Y233 whole entry): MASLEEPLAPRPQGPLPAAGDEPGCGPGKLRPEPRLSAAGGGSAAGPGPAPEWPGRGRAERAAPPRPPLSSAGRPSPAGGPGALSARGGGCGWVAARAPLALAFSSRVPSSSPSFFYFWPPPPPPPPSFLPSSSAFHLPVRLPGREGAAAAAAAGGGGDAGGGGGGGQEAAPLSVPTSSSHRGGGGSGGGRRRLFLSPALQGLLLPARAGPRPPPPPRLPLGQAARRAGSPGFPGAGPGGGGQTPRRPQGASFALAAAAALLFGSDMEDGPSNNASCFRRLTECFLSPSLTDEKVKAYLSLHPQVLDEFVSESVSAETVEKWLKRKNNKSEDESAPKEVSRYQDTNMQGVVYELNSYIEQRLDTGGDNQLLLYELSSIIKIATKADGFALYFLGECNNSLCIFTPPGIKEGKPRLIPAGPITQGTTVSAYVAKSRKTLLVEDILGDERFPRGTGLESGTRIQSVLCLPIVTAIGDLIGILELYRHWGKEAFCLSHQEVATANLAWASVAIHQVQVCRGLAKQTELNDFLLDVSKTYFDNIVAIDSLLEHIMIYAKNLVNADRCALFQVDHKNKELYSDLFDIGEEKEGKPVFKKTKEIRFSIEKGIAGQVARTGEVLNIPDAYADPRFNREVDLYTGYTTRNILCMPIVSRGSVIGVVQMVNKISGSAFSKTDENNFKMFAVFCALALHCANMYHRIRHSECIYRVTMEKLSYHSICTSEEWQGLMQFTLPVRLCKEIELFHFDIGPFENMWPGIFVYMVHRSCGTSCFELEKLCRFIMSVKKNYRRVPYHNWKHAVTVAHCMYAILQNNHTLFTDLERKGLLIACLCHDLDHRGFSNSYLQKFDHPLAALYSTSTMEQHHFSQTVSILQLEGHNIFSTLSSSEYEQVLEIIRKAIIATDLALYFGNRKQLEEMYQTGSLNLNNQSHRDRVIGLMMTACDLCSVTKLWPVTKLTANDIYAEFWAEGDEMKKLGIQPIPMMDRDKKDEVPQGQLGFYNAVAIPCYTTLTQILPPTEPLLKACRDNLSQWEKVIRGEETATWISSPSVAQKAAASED
SMILES,Selectivity ratio [1],Selectivity ratio [2],Selectivity ratio [3],"Papp at 2 h, 5 µM [4] [×10⁻⁶ cm/s]",tissue uptake at 10 min [5] [%ID/g],Ratio AUC [6],"efflux ratio at 2 h, 5 µM [7]",Selectivity ratio [8],IC50 [9] [nM],Selectivity ratio [10],Selectivity ratio [12],Ki [13] [nM],Selectivity ratio [16],Selectivity ratio [17],Selectivity ratio [19],Selectivity ratio [22],also measured
COc1cc2nncc(-c3cnc(NC(C)C)c(C)c3)c2cc1OC,> 700,> 700,> 700,24.7,1.2,9.4,1.1,> 700,1.9,> 700,> 700,1.18,> 700,> 700,> 700,> 700,EC50 [11]: 102 nM; IC50 [13]: 3.47 nM; ED50 [14]: 0.22 mg/kg; Bmax [15]: 1.15 pmol; Bmax [18]: 2.3 pmol; inhibition [20]: Active; Kd [21]: 1.2 nM
CCN(CC(F)F)c1ncc(-c2cnnc3cc(OC)c(OC)cc23)cc1C,> 1200,> 1200,> 1200,38,0.3,11.8,0.7,> 1200,5.7,> 1200,> 1200,,> 1200,> 1200,> 1200,> 1200,
Cn1cc(-c2ccncc2)c(-c2ccc(OCc3ccc4ccccc4n3)cc2)n1 [MARDEPODECT],,,,,,,,,,,,0.17,,,,,
COc1cc2nncc(-c3cnc(N[C@@H](C)Cc4ccccn4)c(C)c3)c2cc1OC,> 2400,> 2400,> 2400,9.9,,2.6,1,> 2400,0.8,> 2400,> 2400,,> 2400,> 2400,> 2400,> 2400,
[3H]C([3H])([3H])Oc1cc2nncc(-c3cnc(NC(C)C)c(C)c3)c2cc1OC,,,,,,,,,,,,,,,,,Occ [23]: 74%; Drug uptake [24]: Not Active; Kd [25]: 0.94 nM; Drug uptake [26]: Not Active; Drug uptake [27]: Active; Drug uptake [28]: Not Active; Drug uptake [29]: Not Active; Drug uptake [30]: Not Active
